We go through 16 compounds from PubChem BioAssay.

Assay [1] addresses Pantothenate synthetase (Mycobacterium tuberculosis (strain ATCC 25618 / H37Rv)) (UniProt P9WIL5). Briefly: Coupled enzyme confirmation of inhibitors against recombinant Mtb PanC (AID 375; call rule not given here;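 also: 0% = full reaction with vehicle and 100% = no enzyme background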). To be noted: coupled enzyme assay; at 10 µM, stronger effect = higher value.
A short description of assay [2]: Her2 expression decrease, cell viability multiplex – SKBR3 breast tumor cells, AlphaScreen, ATP viability, primary screen (AID 461;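 active = Her2 level under about 52% in both replicate screens, with viability over 70% of control, limit read from the data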;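 as to Her2 level: lower value means less Her2 protein in the cells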;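 as to viability: percent of carrier control wells set as 100% viability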). To be noted: SKBR3 Her2 protein level, 18-24 h, measured here: SKBR3 viability, ATP luminescence, at 10 µM. Background: In Alpha technology, singlet oxygen from a donor bead excites a nearby acceptor bead.
The target of assay [3] is Receptor tyrosine-protein kinase erbB-2 (Homo sapiens) (UniProt P04626). The assay is described as above. To be noted: 18-24 h, at 10 µM, stronger effect = lower value.
Assay [4] in a line: reduced viability of SK-BR-3 breast cancer cells – cell-based, 24 h, human, pilot screen (AID 572;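 active = viability at or below 10% of carrier control in both of two separate runs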;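 also: compound exposure lasted between 18 and 24 h rather than exactly 24 h; 100% = carrier-treated control wells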). As to conditions: SK-BR-3 viability, CellTiter-Glo luminescence, at 10 µM, stronger effect = lower value. Background: Cellular ATP, detected with luciferase, serves as a proxy for viable cell number.
Assay [5] is described as follows: HUVEC growth inhibition – cell-based, human, primary screen (AID 575;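 active = viability at or below 30% in both replicate assays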;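 also: 100% = median of untreated cell wells with 0.1% DMSO on each plate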). As to conditions: HUVEC proliferation, CellTiter-Glo luminescence, 72 h; at 10 µM; stronger effect = lower value. Summed up:
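Timing: 72 h treatment at 37 °C; material: HUVEC primary cells; technique: CellTiter-Glo luminescence measuring cellular ATP; controls: vehicle and MePR control wells; measure: percent of median DMSO-control luminescence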

A short description of assay [6]: H69AR cell proliferation blockers – human, duplicate replicates, primary screen (AID 580).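 Also: 100% = mean luminescence of untreated wells and 0% = no signal.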 As to conditions: H69AR lung tumor cells viability, ATP luminescence, 72 h; at 10 µM; stronger effect = lower value.
A short description of assay [7]: MRP1 drug-resistance reversers in H69AR cells – cell-based, doxorubicin co-treatment, pilot screen (AID 601;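 active = viability loss from added drug above about 55%, and viability with drug at most 40%, in both replicates, limit read from the data, passing the limit was not always enough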). As to conditions: CellTiter-Glo, 72 h, at 10 µM; for differential viability (reversal): stronger effect = higher value.
Assay [8] in a line: yeast transport mutant growth inhibition pilot in 384-well plates, post-Golgi transport modulator project (AID 636; in the data active = inhibition above about 31%). As to conditions: absorbance 615 nm, about 18 h, stronger effect = higher value.
Assay [9] in a line: growth suppression of yeast trafficking mutant, preliminary HTS, modulators of trafficking downstream of Golgi apparatus project, 1536-format plate, OD 615 nm (AID 637; in the data active = inhibition above about 30%). As to conditions: yeast transport mutant growth, absorbance 615 nm, 18 h; stronger effect = higher value.
Where [10] appears, read: H69AR cells + 2 uM doxorubicin, measured here: viability with 2 uM doxorubicin, stronger effect = lower value.
[11] abbreviates: H69AR cells, compound alone cytotoxicity.

The source made the active and inactive calls.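 The calls were made as follows, unless noted: active = viability at or under a set limit in both replicates, limit being median viability minus 3 SD (cut at about 48% in these data, passing the limit was not always enough); inconclusive = at or under the limit in just one replicate; inactive = at or above the limit in both replicates.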

Chain of Pantothenate synthetase (Mycobacterium tuberculosis (strain ATCC 25618 / H37Rv)) (P9WIL5 whole entry, looked up): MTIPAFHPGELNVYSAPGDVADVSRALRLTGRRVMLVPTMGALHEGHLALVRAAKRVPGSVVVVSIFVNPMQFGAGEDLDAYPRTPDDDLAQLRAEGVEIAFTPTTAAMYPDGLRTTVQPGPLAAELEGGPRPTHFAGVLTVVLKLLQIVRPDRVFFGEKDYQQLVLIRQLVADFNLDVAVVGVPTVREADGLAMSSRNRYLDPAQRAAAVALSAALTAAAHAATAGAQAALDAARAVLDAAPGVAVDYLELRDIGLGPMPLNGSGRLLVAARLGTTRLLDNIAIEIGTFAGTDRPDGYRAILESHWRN
Chain of Receptor tyrosine-protein kinase erbB-2 (Homo sapiens) (P04626 whole entry, looked up): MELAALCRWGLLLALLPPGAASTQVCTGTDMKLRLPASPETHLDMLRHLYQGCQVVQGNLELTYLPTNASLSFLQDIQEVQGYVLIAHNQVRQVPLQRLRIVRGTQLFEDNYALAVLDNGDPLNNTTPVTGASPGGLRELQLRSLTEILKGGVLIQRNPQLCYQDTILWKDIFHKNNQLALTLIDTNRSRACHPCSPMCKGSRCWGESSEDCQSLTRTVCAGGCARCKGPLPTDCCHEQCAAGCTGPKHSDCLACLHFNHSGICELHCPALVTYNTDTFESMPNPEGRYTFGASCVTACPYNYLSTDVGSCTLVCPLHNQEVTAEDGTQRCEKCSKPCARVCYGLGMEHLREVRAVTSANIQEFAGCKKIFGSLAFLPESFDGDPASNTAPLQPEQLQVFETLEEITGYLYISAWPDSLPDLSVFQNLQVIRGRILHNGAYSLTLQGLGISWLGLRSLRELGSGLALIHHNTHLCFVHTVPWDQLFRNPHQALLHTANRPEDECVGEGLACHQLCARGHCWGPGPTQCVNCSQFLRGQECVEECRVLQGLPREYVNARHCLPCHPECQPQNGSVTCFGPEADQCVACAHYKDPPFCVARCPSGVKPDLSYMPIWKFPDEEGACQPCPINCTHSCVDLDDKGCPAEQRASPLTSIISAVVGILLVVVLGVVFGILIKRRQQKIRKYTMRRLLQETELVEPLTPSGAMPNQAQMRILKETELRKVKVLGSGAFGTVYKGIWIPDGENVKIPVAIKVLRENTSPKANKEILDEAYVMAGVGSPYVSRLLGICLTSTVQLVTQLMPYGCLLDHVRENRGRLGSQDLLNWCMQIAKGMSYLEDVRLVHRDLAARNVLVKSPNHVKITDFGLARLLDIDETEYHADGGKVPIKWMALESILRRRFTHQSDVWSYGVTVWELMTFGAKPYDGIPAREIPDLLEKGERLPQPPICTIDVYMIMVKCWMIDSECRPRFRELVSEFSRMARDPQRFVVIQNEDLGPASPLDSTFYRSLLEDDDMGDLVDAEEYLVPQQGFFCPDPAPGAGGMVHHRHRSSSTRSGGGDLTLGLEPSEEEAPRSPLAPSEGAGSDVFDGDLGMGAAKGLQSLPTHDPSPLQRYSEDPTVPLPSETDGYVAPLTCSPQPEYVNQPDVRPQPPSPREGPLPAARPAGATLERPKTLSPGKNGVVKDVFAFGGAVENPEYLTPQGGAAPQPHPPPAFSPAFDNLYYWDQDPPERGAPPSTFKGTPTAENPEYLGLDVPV

By inhibition is commonly meant the change of the read-out against control, counted positive when it falls. Usually viability stands for a read-out of living cells in per cent, often relative to untreated cells. `O=C(CCCOc1ccc(Cl)cc1Cl)N1CCC2(CC1)OCCO2`: the inhibition in assay [1] was 0% (inactive); in [8], -5% (inactive); in [9], -2% (inactive). In addition, the viability in assay [2] was 106%; in assay [4], 106% (inactive); in assay [5], 93.3% (inactive); in assay [6], 92.5% (inactive); in assay [7] (setting [10]) it was 81.5%; in assay [7] (setting [11]), 92.5%. Moreover, the Her2 level in assay [3] was 96.5% (inactive). Besides, in [7] (H69AR cells + 2 uM doxorubicin), the differential viability (reversal) is 11.1% (inactive).
For `CC(C)OC(=O)c1c(N)n(CC2CCCO2)c2nc3ccccc3nc12` (centres undefined), the inhibition in [1] is 5% (inactive); in assay [8], -1.58% (inactive); in assay [9], -3.17% (inactive). Besides, the viability was 86.5% in assay [2]; 86.5% (inactive) in [4]; 102% (inactive) in assay [5]; 94.7% (inactive) in assay [6]; 89.7% in [7] (setting [10]); 94.7% in assay [7] (setting [11]). Besides, in [3], the Her2 level was 92.5% (inactive). In addition, in assay [7] (H69AR cells + 2 uM doxorubicin), the differential viability (reversal) is 4.96% (inactive).
Turning to `Cc1cnn(C2CCN(C)CC2)c1N`, the inhibition in assay [1] is 0% (inactive); in [8], 0.14% (inactive); in assay [9], -5.41% (inactive). Also, the viability in assay [2] is 97%; in [4], 97% (inactive); in assay [5], 102% (inactive); in [6] it was 104% (inactive); in assay [7] (setting [10]), 98.4%; in assay [7] (setting [11]), 104%. In addition, the Her2 level in assay [3] was 96.5% (inactive). In addition, the differential viability (reversal) in assay [7] (H69AR cells + 2 uM doxorubicin) is 5.52% (inactive).
As for `COc1ccc(C2NCc3ccc4c(c3-n3cccc32)OCO4)cc1O` (centres undefined), the results for the inhibition in assay [1], in assay [8] and in [9] were 0% (inactive), -5.79% (inactive) and -5.56% (inactive), respectively. For the same compound, the viability in assay [2] is 110%; in assay [4], 110% (inactive); in [5], 40.7% (inactive); in assay [6], 25.5% (active); in assay [7] (setting [10]), 67%; in [7] (setting [11]) it was 25.5%. For the same compound, the Her2 level in [3] is 73% (inactive). Further, the differential viability (reversal) in assay [7] (H69AR cells + 2 uM doxorubicin) was -41.5% (inactive).
For `C[C@@]1(CO)[C@H](O)CC[C@@]2(C)[C@H]1CC[C@H]1C[C@@H]3C[C@@]12CC[C@]3(O)CO`, in assay [1], the inhibition is 0% (inactive). Also, the viability is 108% in assay [2]; 108% (inactive) in [4]; 49.2% (inactive) in assay [5]; 80.6% (inactive) in [6]; 109% in assay [7] (setting [10]); 80.6% in [7] (setting [11]). In [3], the Her2 level is 81.5% (inactive). The differential viability (reversal) in assay [7] (H69AR cells + 2 uM doxorubicin) is -28.1% (inactive).
As to `Nc1ccccc1C(=O)OC1CSC1`, the inhibition in [1] is 0% (inactive); in assay [8] it was -2.53% (inactive); in assay [9], 1.45% (inactive). Also, the viability is 132% in assay [2]; 132% (inactive) in [4]; 105% (inactive) in assay [5]; 89.2% (inactive) in assay [6]; 88.7% in [7] (setting [10]); 89.2% in [7] (setting [11]). The Her2 level in assay [3] is 110% (inactive). Moreover, the differential viability (reversal) in [7] (H69AR cells + 2 uM doxorubicin) is 0.43% (inactive).
On to `Cc1cc(N2C(=O)C3CCCN3C2c2cccc(Cl)c2)no1` (centres undefined), for which the figures for the inhibition in [1], in [8] and in assay [9] were 4% (inactive), -0.13% (inactive) and -0.97% (inactive), respectively. Further, the viability in assay [2] is 95%; in assay [4] it was 95% (inactive); in [5] it was 89.3% (inactive); in assay [6], 109% (inactive); in assay [7] (setting [10]) it was 88%; in [7] (setting [11]), 109%. In [3], the Her2 level was 96.5% (inactive). In [7] (H69AR cells + 2 uM doxorubicin), the differential viability (reversal) is 21% (inactive).
For the compound `CC1=C(C(=O)OC(C)C)[C@]2(C(=O)N(CC(N)=O)c3ccccc32)C(C#N)=C(N)O1`, the inhibition in assay [1] is 3% (inactive); in [8] it was -6.8% (inactive); in assay [9], 19.5% (inactive). For the same compound, the viability in assay [2] was 92%; in [4] it was 92% (inactive); in [5], 110% (inactive); in [6], 113% (inactive); in [7] (setting [10]), 97.5%; in assay [7] (setting [11]), 113%. For the same compound, the Her2 level in assay [3] was 85.5% (inactive). In addition, the differential viability (reversal) in assay [7] (H69AR cells + 2 uM doxorubicin) was 15.5% (inactive).
As to `CCn1c(C)c(C(=O)O)c2cc(OC)ccc21`, the figures for the inhibition in [1], in [8] and in assay [9] were 4% (inactive), -3.2% (inactive) and -0.65% (inactive), respectively. Besides, the viability in assay [2] was 88.5%; in assay [4] it was 88.5% (inactive); in assay [5] it was 105% (inactive); in [6], 96.1% (inactive); in [7] (setting [10]) it was 101%; in assay [7] (setting [11]) it was 96.1%. Also, the Her2 level in [3] is 76% (inactive). Besides, in assay [7] (H69AR cells + 2 uM doxorubicin), the differential viability (reversal) was -4.98% (inactive).
Take `COc1ccccc1OCCCn1cc(C(=O)c2ccco2)c2ccccc21`: the results for the inhibition in assay [1], in assay [8] and in [9] were 0% (inactive), -4.73% (inactive) and -5.33% (inactive), respectively. Also, the viability in [2] is 106%; in assay [4], 106% (inactive); in [5], 74.9% (inactive); in [6], 77.5% (inactive); in assay [7] (setting [10]) it was 82.7%; in assay [7] (setting [11]) it was 77.5%. Also, in assay [3], the Her2 level is 96% (inactive). Also, the differential viability (reversal) in assay [7] (H69AR cells + 2 uM doxorubicin) was -5.27% (inactive).
As to `N#Cc1ccccc1Cn1cc(C(=O)C2CC2)c2ccccc21`, the results for the inhibition in assay [1], in [8] and in [9] were 0% (inactive), -3.38% (inactive) and -5.5% (inactive), respectively. For the same compound, the viability in assay [2] was 86%; in assay [4], 86% (inactive); in assay [5], 81.5% (inactive); in assay [6] it was 59.4% (inactive); in assay [7] (setting [10]), 91.8%; in assay [7] (setting [11]), 59.4%. In addition, the Her2 level in assay [3] was 103% (inactive). In [7] (H69AR cells + 2 uM doxorubicin), the differential viability (reversal) is -32.4% (inactive).
On to `CCCCOc1ccc(CN2CCN(CCO)CC2)cc1`, for which the results for the inhibition in [1], in assay [8] and in [9] were 0% (inactive), 1.17% (inactive) and -1.64% (inactive), respectively. The viability is 74% in assay [2]; 74% (inactive) in [4]; 94.7% (inactive) in assay [5]; 90.1% (inactive) in assay [6]; 77.9% in assay [7] (setting [10]); 90.1% in assay [7] (setting [11]). Further, the Her2 level in [3] was 91.5% (inactive). In assay [7] (H69AR cells + 2 uM doxorubicin), the differential viability (reversal) was 12.2% (inactive).
For the compound `NCCc1ccc(O)cc1`, the inhibition in assay [1] is 0% (inactive); in assay [8], -5% (inactive); in assay [9], -21.1% (inactive). In addition, the viability was 112% in [2]; 112% (inactive) in assay [4]; 103% (inactive) in assay [5]; 96.2% (inactive) in [6]; 92.1% in assay [7] (setting [10]); 96.2% in [7] (setting [11]). Moreover, the Her2 level in [3] is 112% (inactive). The differential viability (reversal) in [7] (H69AR cells + 2 uM doxorubicin) was 4.17% (inactive).
Take `COC(=O)c1ccccc1-n1c(C)nc2ccccc2c1=O`: the values for the inhibition in assay [1], in assay [8] and in assay [9] were 4% (inactive), -2.5% (inactive) and -5.97% (inactive), respectively. Also, the viability in [2] was 90%; in assay [4], 90% (inactive); in assay [5], 111% (inactive); in [6], 98.5% (inactive); in assay [7] (setting [10]), 95.2%; in assay [7] (setting [11]), 98.5%. The Her2 level in assay [3] is 105% (inactive). Moreover, in [7] (H69AR cells + 2 uM doxorubicin), the differential viability (reversal) was 3.37% (inactive).
As to `CC(C)C(=O)c1cn(Cc2ccccc2C#N)c2ccccc12`, the inhibition in assay [1] was 8% (inactive); in assay [8] it was -4.53% (inactive); in [9], 3.97% (inactive). The viability in assay [2] is 98%; in [4] it was 98% (inactive); in assay [5], 97% (inactive); in assay [6] it was 82.8% (inactive); in [7] (setting [10]), 90.3%; in [7] (setting [11]), 82.8%. In [3], the Her2 level is 100% (inactive). The differential viability (reversal) in assay [7] (H69AR cells + 2 uM doxorubicin) is -7.5% (inactive).
On to `CCN1CCN(c2ncnc3ccc(Br)cc23)CC1`, for which the inhibition was 0% (inactive) in assay [1], -0.79% (inactive) in assay [8] and 5.25% (inactive) in assay [9]. Moreover, the viability is 100% in assay [2]; 100% (inactive) in assay [4]; 59.2% (inactive) in assay [5]; 91.2% (inactive) in assay [6]; 100% in assay [7] (setting [10]); 91.2% in assay [7] (setting [11]). In addition, the Her2 level in assay [3] was 110% (inactive). In addition, in assay [7] (H69AR cells + 2 uM doxorubicin), the differential viability (reversal) was -8.96% (inactive).
